How the values were obtained:
[1] = target: 5-hydroxytryptamine receptor 4 (Rattus norvegicus) (UniProt Q62758); experiment: Antagonistic activity evaluated by ability to block serotonin induced relaxation via 5-hydroxytryptamine 4 receptor) in carbamylcholine (10e-6 M) contracted esophagus at a concentration of 0.1 mg/kg (p.o.); type: functional, organism-based; set-up: dose 0.1 mg/kg
Summary of the method: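 Rats were dosed with the antagonist by oral gavage. Esophagus was removed 3 h after dosing and challenged ex vivo with serotonin. Read-out was % relaxation of the carbamylcholine-contracted tissue to 10^-6 M 5-HT, given as mean ± SEM with the number of determinations.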

[2] = target: 5-hydroxytryptamine receptor 4 (Rattus norvegicus) (UniProt Q62758); experiment: Antagonistic activity by ability to block serotonin induced relaxation (mediated by activation of 5-hydroxytryptamine 4 receptor) in carbamylcholine (10e-6 M) contracted esophagus at a concentration of 10e-6 M.; type: functional, tissue-based
Summary of the method: (§1)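 Isolated rat esophagus precontracted with carbamylcholine (10^-6 M). Tissue was challenged with serotonin (1 µM) in the presence of the antagonist at a given concentration or of vehicle. Relaxation was recorded as % relaxation to 10^-6 M 5-HT, given as mean ± SEM with the number of determinations.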

[3] = target: 5-hydroxytryptamine receptor 4 (Rattus norvegicus) (UniProt Q62758); experiment: Antagonistic activity evaluated by ability to block serotonin induced relaxation (mediated by activation of 5-hydroxytryptamine 4 receptor) in carbamylcholine (10e-6 M) contracted esophagus at a concentration of 10e-5 M.; type: functional, tissue-based; summary of the method: as §1
[4] = target: T1, Adrenergic receptor alpha-1 (Rattus norvegicus) (UniProt P15823+P23944+P43140); experiment: Binding affinity for Alpha-1 adrenergic receptor in rat aorta determined by block of norepinephrine induced contraction of rat aorta; type: tissue-based
[5] = target: T1, Adrenergic receptor alpha-1 (Rattus norvegicus); experiment: Affinity for the alpha-1 adrenergic receptor determined by the displacement of [3H]prazosin from rat whole brain tissue.; type: tissue-based
[6] = target: 5-hydroxytryptamine receptor 4 (Rattus norvegicus) (UniProt Q62758); experiment: Antagonistic activity by ability to block serotonin induced relaxation (mediated by activation of 5-hydroxytryptamine 4 receptor) in carbamylcholine (10e-6 M) contracted esophagus at a concentration of 10e-7 M.; type: functional, tissue-based; summary of the method: as §1
[7] = target: 5-hydroxytryptamine receptor 4 (Rattus norvegicus) (UniProt Q62758); experiment: Antagonistic activity evaluated by ability to block serotonin induced relaxation (via 5-hydroxytryptamine 4 receptor) in carbamylcholine (10e-6 M) contracted esophagus at a concentration of 3*10e-8 M.; type: functional
Summary of the method: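 Isolated rat esophagus precontracted with carbamylcholine (10^-6 M), then challenged with serotonin (1 μM) in the presence of antagonist at the stated concentration or vehicle. Read-out is % relaxation to serotonin, given as mean ± SEM with the number of determinations.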

[8] = target: 5-hydroxytryptamine receptor 4 (Rattus norvegicus) (UniProt Q62758); experiment: Antagonistic activity evaluated by ability to block serotonin induced relaxation (mediated by activation of 5-hydroxytryptamine 4 receptor) in carbamylcholine (10e-6 M) contracted esophagus at a concentration of 10e-8 M.; type: functional, tissue-based; summary of the method: as §1
[9] = target: Serotonin 2 (5-HT2) receptor (Rattus norvegicus) (UniProt P30994+P08909+P14842); experiment: Binding affinity against 5-hydroxytryptamine 2 receptor in serotonin-induced contraction of the rat aorta; type: tissue-based
Sequence of Serotonin 2 (5-HT2) receptor (Rattus norvegicus) (P08909 whole entry, looked up): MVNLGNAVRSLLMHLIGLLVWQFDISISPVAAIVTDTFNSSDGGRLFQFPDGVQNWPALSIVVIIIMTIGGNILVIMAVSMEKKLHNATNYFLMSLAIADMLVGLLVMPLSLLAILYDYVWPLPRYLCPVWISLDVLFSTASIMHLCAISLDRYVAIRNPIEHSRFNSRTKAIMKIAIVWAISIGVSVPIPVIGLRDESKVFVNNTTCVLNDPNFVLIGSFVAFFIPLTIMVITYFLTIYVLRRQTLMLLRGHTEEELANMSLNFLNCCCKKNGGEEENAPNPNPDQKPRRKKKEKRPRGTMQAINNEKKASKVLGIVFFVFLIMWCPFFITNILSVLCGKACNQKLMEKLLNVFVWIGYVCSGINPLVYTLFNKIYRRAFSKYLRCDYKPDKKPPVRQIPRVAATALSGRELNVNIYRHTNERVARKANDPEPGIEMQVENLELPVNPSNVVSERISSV
Sequence of Serotonin 2 (5-HT2) receptor (Rattus norvegicus) (P14842 whole entry, looked up): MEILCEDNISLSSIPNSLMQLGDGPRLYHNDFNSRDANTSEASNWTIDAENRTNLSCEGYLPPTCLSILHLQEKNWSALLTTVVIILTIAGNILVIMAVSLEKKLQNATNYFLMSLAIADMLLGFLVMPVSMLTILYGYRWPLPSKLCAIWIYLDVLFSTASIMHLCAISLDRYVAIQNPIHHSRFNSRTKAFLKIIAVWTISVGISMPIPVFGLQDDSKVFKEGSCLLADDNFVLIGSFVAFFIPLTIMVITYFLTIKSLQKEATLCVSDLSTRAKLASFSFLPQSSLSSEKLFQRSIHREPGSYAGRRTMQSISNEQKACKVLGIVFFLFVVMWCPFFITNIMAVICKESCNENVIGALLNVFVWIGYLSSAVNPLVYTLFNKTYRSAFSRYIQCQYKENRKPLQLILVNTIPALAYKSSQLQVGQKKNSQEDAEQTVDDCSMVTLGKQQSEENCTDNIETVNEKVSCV
Sequence of Serotonin 2 (5-HT2) receptor (Rattus norvegicus) (P30994 whole entry, looked up): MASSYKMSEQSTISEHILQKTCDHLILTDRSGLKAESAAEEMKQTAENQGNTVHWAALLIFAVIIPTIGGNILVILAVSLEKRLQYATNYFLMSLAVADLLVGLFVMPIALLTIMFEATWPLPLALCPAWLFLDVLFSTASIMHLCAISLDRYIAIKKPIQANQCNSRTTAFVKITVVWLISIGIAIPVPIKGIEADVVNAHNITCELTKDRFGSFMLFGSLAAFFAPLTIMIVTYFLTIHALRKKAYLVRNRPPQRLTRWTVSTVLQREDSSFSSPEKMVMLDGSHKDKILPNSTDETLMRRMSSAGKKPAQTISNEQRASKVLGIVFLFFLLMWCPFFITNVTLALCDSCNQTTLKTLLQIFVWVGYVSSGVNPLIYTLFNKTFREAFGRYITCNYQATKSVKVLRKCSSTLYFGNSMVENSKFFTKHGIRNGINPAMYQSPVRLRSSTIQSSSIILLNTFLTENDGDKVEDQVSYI

[10] = target: Serotonin 3 (5-HT3) receptor (Homo sapiens) (UniProt P46098+A5X5Y0+O95264+Q70Z44+Q8WXA8); experiment: The compound was tested for binding affinity against 5-hydroxytryptamine 3 receptor in guinea pig ileum.; type: tissue-based; conditions: Cavia porcellus, target entry is the homologue from another species

Sequence of 5-hydroxytryptamine receptor 4 (Rattus norvegicus) (Q62758 whole entry): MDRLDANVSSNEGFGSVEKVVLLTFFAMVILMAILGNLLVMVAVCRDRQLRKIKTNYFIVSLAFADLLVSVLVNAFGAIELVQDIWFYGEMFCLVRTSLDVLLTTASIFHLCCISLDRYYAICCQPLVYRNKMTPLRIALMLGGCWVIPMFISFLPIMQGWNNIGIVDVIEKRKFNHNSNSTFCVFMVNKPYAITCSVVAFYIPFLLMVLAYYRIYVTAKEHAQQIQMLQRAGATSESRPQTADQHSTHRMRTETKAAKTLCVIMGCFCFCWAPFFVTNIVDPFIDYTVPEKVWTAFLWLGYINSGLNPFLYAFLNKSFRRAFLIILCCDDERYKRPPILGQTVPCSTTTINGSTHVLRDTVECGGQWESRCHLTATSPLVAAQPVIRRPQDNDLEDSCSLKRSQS

Compound	Relaxation [1] [%]	Relaxation [2] [%]	other results
CC(C)n1nc(C(=O)NCCN2CCC(N)CC2)c2ccccc21	41	36.8	
COc1cc(N)c(Cl)cc1C(=O)NC1CC2CCC(C1)N2C (stereo not drawn)		5.4	Relaxation [3]: 2.8%
CC(C)n1nc(C(=O)NCCN2CCC(NC(=O)OCc3ccccc3)CC2)c2ccccc21	21	2.8	pKb [4]: < 5; pKi [5]: 5.9
CC(C)n1nc(C(=O)NCCN2CCCC2)c2ccccc21	51	4.3	pKi [5]: < 4
CC(C)n1nc(C(=O)NC2CCN(CCNC(=O)C34C[C@H]5C[C@@H](C3)C[C@@H](C4)C5)CC2)c2ccccc21		1	Relaxation [6]: 38.5%
CC(C)n1nc(C(=O)NCCN2CCOCC2)c2ccccc21		19.8	Relaxation [6]: 42.3%
CCC(C)n1cc(C(=O)NC2CC3CCC(C2)N3C)c2ccccc21 (stereo not drawn)		57.8	
CC(C)n1nc(C(=O)NCCN2CCC(NC(=O)C34C[C@H]5C[C@@H](C3)C[C@@H](C4)C5)CC2)c2ccccc21	27		Relaxation [7]: 23.2%; pKi [5]: 4.3; Relaxation [8]: 48.1%; Relaxation [6]: 11%
COc1cc(N)c(Cl)cc1C(=O)NC1CCN(CCCOc2ccc(F)cc2)CC1OC (stereo not drawn)		7	Relaxation [3]: 20.3%; pKb [4]: 6.7; pKb [9]: 7.89
CC(C)n1nc(C(=O)NCCN2CCC(Cc3ccccc3)CC2)c2ccccc21	26	16.4	Relaxation [6]: 42%
CC(C)n1nc(C(=O)NC2CCN(CCCCc3ccccc3)CC2)c2ccccc21		4	pKb [4]: 5.6
CC(C)C(=O)NC1CCN(CCNC(=O)c2nn(C(C)C)c3ccccc23)CC1	45		Relaxation [8]: 34.8%; Relaxation [6]: 9%
CC(C)n1c(=O)n(C(=O)NC2CCN(CCCOc3ccc(F)cc3)CC2)c2ccccc21			Relaxation [6]: 62%
CCn1nc(C(=O)NC2CC3CCC(C2)N3C)c2ccccc21 (stereo not drawn)		6.7	
CC(C)n1nc(C(=O)NC2CCN(CCN3C(=O)c4ccccc4C3=O)CC2)c2ccccc21		7.5	pKb [9]: < 5
CC(C)n1nc(C(=O)NCCN2CCN(Cc3ccccc3)CC2)c2ccccc21		9.1	

Compound	Relaxation [1] [%]	Relaxation [2] [%]	other results
CC(C)n1nc(C(=O)NCCN2CCC(NS(C)(=O)=O)CC2)c2ccccc21	29	7.3	
CC(C)n1c(=O)n(C(=O)NC2CC3CCC(C2)N3C)c2ccccc21 (stereo not drawn)		2.7	pKb [10]: 7.5; Relaxation [7]: 13.8%; Relaxation [8]: 55%
CCn1cc(C(=O)NC2CC3CCC(C2)N3C)c2ccccc21 (stereo not drawn)		44.8	
CCCC(=O)NC1CCN(CCNC(=O)c2nn(C(C)C)c3ccccc23)CC1	51		Relaxation [6]: 26.5%
CN1C2CCCC1CC(NC(=O)c1nn(C)c3ccccc13)C2 (stereo not drawn)			Relaxation [3]: 21%
CC(C)n1c(=O)n(C(=O)NC2CC3CCC(C2)N3CCCOc2ccc(F)cc2)c2ccccc21 (stereo not drawn)		2.1	Relaxation [6]: 29.5%
CCCn1nc(C(=O)NC2CC3CCC(C2)N3C)c2ccccc21 (stereo not drawn)		2.5	
CC(C)n1nc(C(=O)NCCN2CCc3ccccc3C2)c2ccccc21	41	20.3	
CC(C)n1nc(C(=O)NC2CCN(C)CC2)c2ccccc21			pKb [10]: 6.3; Relaxation [7]: 37.3%
CCC(C)n1nc(C(=O)NC2CC3CCC(C2)N3C)c2ccccc21 (stereo not drawn)			Relaxation [7]: 46.3%
CN1C2CCC1CC(NC(=O)c1n[nH]c3ccccc13)C2 (stereo not drawn)			Relaxation [3]: 50.5%
CCn1c(=O)n(C(=O)NC2CC3CCC(C2)N3C)c2ccccc21 (stereo not drawn)			Relaxation [7]: 37.5%
CC(C)n1nc(C(=O)NCCN2CCC(NC(=O)Nc3ccccc3)CC2)c2ccccc21	33.7	11	
CC(C)n1nc(C(=O)NC2CCNCC2)c2ccccc21		32	
CC(C)n1nc(C(=O)NCCCCN2CCCCC2)c2ccccc21	49	3.3	pKi [5]: 5.2; Relaxation [6]: 43.3%
CC(C)n1nc(C(=O)NCCN2CCCCCC2)c2ccccc21	52	4.8	pKi [5]: 5

— ChEMBL document CHEMBL1131384, “Synthesis and structure-activity relationships of potent and orally active 5-HT4 receptor antagonists: indazole and benzimidazolone derivatives” (J Med Chem, 1998)
